PvdQ acylase: P. aeruginosa PvdQ acylase inhibition | inhibition, % at 10 µM | AID 488965 | purified PvdQ acylase, fluorescence plate reader | 0.063% of 340,000 active; in the data active means inhibition above about 30%, passing the limit was not always enough;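 further: 0% = vehicle neutral wells and 100% = reference inhibitor wells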
VIM-2 inhibitor: inhibitors of Pseudomonas aeruginosa VIM-2 metallo-beta-lactamase; purified VIM-2, nitrocefin hydrolysis, epi-absorbance fluorescence; inhibition, % at 5.6 µM; 0.89% of 290,000 active;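 active means inhibition above the mean of all tested compounds plus 3 SD, cutoff set per screening run, cut at about 7.5% in these data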;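 further: red hydrolysis product quenches plate fluorescence so inhibitors raise well fluorescence; 0% = enzyme with DMSO and 100% = DMSO without enzyme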
PLCg1 inh: blocks human PLC-gamma1 enzyme activity. P19174. purified PLC-gamma1, fluorogenic substrate, fluorescence. inhibition, % at 12.2 µM. 0.84% of 370,000 active. AID 720700; in the data active means inhibition above about 9.5%
IMP-1 inhibitor: inhibitors of Pseudomonas aeruginosa IMP-1 metallo-beta-lactamase; purified IMP-1, nitrocefin hydrolysis, epi-absorbance fluorescence; AID 1556; 0.45% of 290,000 active; inhibition, % at 5.6 µM;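 active means inhibition above the mean plus 3 SD of all compounds in the same screening run, cut at about 4.5% in these data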;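 further: 0% = IMP-1 with DMSO and 100% = DMSO wells lacking enzyme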
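assay system = purified recombinant IMP-1 metallo-beta-lactamase enzyme | schedule = 15 min preincubation plus 25 min reaction at 25 °C | signal = Epi-absorbance fluorescence, 480 nm excitation, 530 nm emission | read-out basis = percent inhibition from optical density relative to buffer-blank wells | controls = IMP-1 with DMSO as 0%, enzyme-free DMSO as 100%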
PLC-beta3 inh: inhibitors of human phospholipase C beta3 | Purified PLC-beta3, fluorogenic substrate, fluorescence | inhibition, % at 12.2 µM | 0.18% of 370,000 active;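 further: 0% = median of compound wells on plate and 100% = full blocker control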
PLCg1 ctr: inhibits human PLC-gamma1 in PLC-beta3 counter-screen; inhibition, % at 12.3 µM; AID 743258; 3.1% of 3,300 active; purified PLC-gamma1, fluorogenic substrate, fluorescence; shares compounds with PLCg1 inh; in the data active means inhibition above about 9.5%
PLCb3 confirm: confirmation of human PLC-beta3 inhibitors; shares compounds with PLCg1 inh; purified PLC-beta3, fluorogenic substrate fluorescence; inhibition, % at 12.3 µM; 1% of 3,300 active
An asterisk follows results filed as active; i = inactive; / = no result shown; ! = not active in a repeat. Sampled rows, rich in hits. Any-hit rate of the full collection: about 2%. Unless noted, no stated cut-off is given here; in the data, active means inhibition above about 11%; inactive means the rest.

SMILES	PvdQ acylase	VIM-2 inhibitor	PLCg1 inh	IMP-1 inhibitor	PLC-beta3 inh	PLCg1 ctr	PLCb3 confirm
Cc1cccc(NC(=O)CSc2nnc(-c3ccc(S(=O)(=O)N4CCCC4)cc3)o2)c1	-11.6	-1.3	/	-2.9	/	/	/
CCOC(=O)[C@@]12CCC3=C1N(CCC3)C(=O)[C@H](CC(=O)N1CCCCC1)C2	/	/	2.5	/	-3.2	/	/
COc1ccc(-c2cc(C(=O)Nc3ccc(C)c(C)c3)no2)cc1	-13.4	-3.0	11.5*	-3.9	-2.6	-171.0	-169.2
COc1ccc(NC(=O)CSc2nnnn2-c2ccc(OC)cc2)cc1	5.0	-0.7	11.4*	-3.3	1.4	-0.3	2.1
COc1ccc(S(=O)(=O)NCc2ccc(C(=O)NCCN(C)Cc3ccccc3)cc2)cc1	/	/	9.8*	/	7.0	-10.1	-2.1
C/C(C=NNC(=O)CSc1nnc(-c2ccccc2)n1-c1ccc(C)cc1)=C\c1ccco1	/	/	-1.0	/	-10.8	/	/
CCC(CO)Nc1cccc2c1S(=O)(=O)N(Cc1cn(Cc3ccc(F)cc3)nn1)Cc1ccccc1O2 (stereo unspecified)	/	/	0.8	/	0.9	/	/
Cc1ccc(CNC(=O)CCCc2ccccc2)cc1	-2.5	-3.9	0.8	-3.0	-7.8	/	/
COc1cc(-n2c(C)nc3cc(C(=O)N4CCCN(C(C)=O)CC4)ccc32)cc(OC)c1OC	/	/	-4.2	/	-4.8	/	/
NC(c1csc(Nc2ncccn2)n1)c1ccccc1Cl (stereo unspecified)	/	/	11.8*	/	10.5	-8.0	0.2
Cc1coc2c(C)c3oc(=O)c4c(c3cc12)CCC4	/	1.3	/	-1.6	/	/	/
CCNC(=O)Nc1ccc2c(c1)C(=O)N(C)[C@H]1CC[C@H](CC(=O)N[C@H](C)c3ccccc3)O[C@@H]1CO2	/	/	9.5*	/	6.9	11.3*	11.7*
CS(=O)(=O)N1CCC(Oc2ccccc2C(=O)NC2CCOC2)CC1 (stereo unspecified)	-27.0	0.4	11.5*	1.2	7.0	-7.6	-2.8
COCC(C)n1c(-c2ccc3c(c2)NC(=O)CO3)csc1=Nc1ccc(OC(F)F)cc1 (stereo unspecified)	-15.4	-1.1	12.2*!	-3.0	4.5	4.1	3.1
CC(=O)Nc1cccc(CP(=O)(c2ccccc2)c2ccccc2)c1	0.7	0.1	13.3*	-1.0	-1.5	0.6	2.7
CC(=NOC(=O)c1ccc(Cl)cc1)c1nccs1	/	/	16.0*	/	7.1	-8.5	-4.8
O=C(CCN1C(=O)c2ccccc2S1(=O)=O)Nc1cccc2ccccc12	-13.0	-2.1	0.7	-1.6	4.6	/	/
N#Cc1c(NC(=O)CSc2nnnn2C2CCCCC2)sc2c1CCCC2	-21.9	1.7	10.2*	1.4	2.9	-6.3	2.5
COc1ccc2nc(Nc3nc(CSc4ccc(C)cc4)cc(=O)[nH]3)nc(C)c2c1	-13.0	-1.4	-0.5	-2.6	-2.1	/	/
Cc1cc(Nc2ccc(Cl)cc2)n(-c2cccc(Cl)c2)n1	-0.9	-4.4	12.2*	-2.7	1.8	-6.8	-6.0
O=C(CSc1nnc(-c2ccccc2Br)o1)Nc1nncs1	-11.5	-4.6	4.4	-3.1	10.9*	0.6	-0.7
O=C(NCCN1CCC(Cc2ccccc2)CC1)C1CCCN(S(=O)(=O)c2ccc([N+](=O)[O-])cc2)C1 (stereo unspecified)	/	/	4.3	/	2.3	/	/
Cc1ccc(C)c(N2CCN(S(=O)(=O)c3ccc4[nH]c(=O)c(=O)[nH]c4c3)CC2)c1	3.8	-1.7	16.6*	0.1	-0.3	-1.3	-4.1
O=C(N=Nc1c(O)[nH]c2ccccc12)Nc1ccccc1	-4.7	/	9.1	/	4.8	/	/
COc1ccc(NC(=O)C2C3CCC(C3)C2C(=O)O)cc1OC (stereo unspecified)	-12.9	-1.2	17.8*	-2.5	-4.5	-2.3	-3.6
SMILES	PvdQ acylase	VIM-2 inhibitor	PLCg1 inh	IMP-1 inhibitor	PLC-beta3 inh	PLCg1 ctr	PLCb3 confirm
O=C(O)CSc1nnc(COc2ccc([N+](=O)[O-])cc2)n1-c1ccccc1	3.7	-1.0	-2.3	-0.3	-2.7	/	/
O=S(=O)(c1ccccc1)c1cnn(-c2ccccc2)c1-c1ccc(Cl)cc1	-2.1	-0.5	0.6	0.2	20.0*	0.8	16.6*
Cc1ncc(C[n+]2csc(CCOC(=O)CC3C4CC5CC(C4)CC3C5)c2C)c(N)n1 (stereo unspecified)	-17.0	-0.8	9.8*	1.9	3.2	-3.8	-0.8
Cc1cc(Nc2ccc(F)cc2Cl)n2nc(C)nc2n1	-20.4	2.7	-2.0	-4.4	2.5	/	/
CN(C)CCN1C(=O)C(=O)/C(=C(/O)c2ccc(S(=O)(=O)N3CCOCC3)cc2)C1c1ccc(Br)cc1 (stereo unspecified)	3.5	-1.8	11.5*	-0.7	-3.7	0.0	1.9
COc1ccccc1CNC(=O)N1CCN(c2ccccc2)CC1	-11.8	-0.6	2.5	-2.6	-5.7	/	/
Cc1cccc(-c2cccc3c4c([nH]c23)[C@@H]2C[C@H](N(C)C(=S)Nc3ccc(C#N)cc3)[C@H]([C@H](C)O)CN2CC4)c1	/	/	-235.8	/	-248.7	/	/
C=CCOC(=O)CN1C(=O)c2ccccc2C1=O	-4.5	-2.5	9.2	-3.6	11.6*	1.9	3.5
COc1ccc(C=Nn2c(-c3ccc(F)cc3)n[nH]c2=S)cc1OCc1ccccc1	/	/	-1.3	/	3.2	/	/
O=C(O)c1ccccc1/C=N/NC(=O)C1CCCCC1	2.0	-2.6	5.2	-2.1	-2.9	/	/
CCOC(=O)C1(CCOc2ccccc2)CCN(Cc2ccc(OC)c(O)c2)CC1	-11.8	0.9	10.3*	-0.2	8.9	-6.6	-2.2
CC(COc1cccc(C#N)c1)CN1CCC(C(O)(c2ccccc2)c2ccccc2)CC1 (stereo unspecified)	/	/	5.1	/	8.8	/	/
NC1=NC[C@H](Cc2ccc(O)cc2)N1CCc1cc(C(F)(F)F)cc(C(F)(F)F)c1	-16.1	/	10.3*	/	-2.7	-8.1	-3.4
CS(=O)(=O)N1c2ccccc2C[C@H]1Cc1cc2ccccc2o1	/	/	-1.1	/	-3.5	/	/
CCc1ccc(NC(=O)C2=CC(c3cccs3)=NS(=O)(=O)N2C)cc1	0.0	-1.5	15.7*	-2.8	4.1	-7.5	-2.5
COc1cc(/C=N/NC(=O)c2cccnc2)ccc1OCC(=O)Nc1c(C)cc(C)cc1C	-5.2	-1.3	10.2*	-1.8	9.3	-49.6	-49.5
Cc1ccccc1-c1noc(CCC(=O)NCCc2ccccc2)n1	-10.9	-1.2	10.3*	-0.6	0.6	-3.5	-2.0
C/C(=N\OC(=O)c1ccc(Cl)cc1)c1nccs1	-5.6	-11.3	3.8	-2.8	1.2	/	/
Cn1cccc1-c1nc2ccc(NC(=O)c3ccc([N+](=O)[O-])cc3)cc2[nH]1	-12.0	-3.0	14.1*	-4.4	8.6	1.7	4.9
CN(NS(=O)(=O)c1ccccc1)C(=O)c1ccccc1	-8.7	/	12.1*	/	5.4	0.5	2.2
COc1ccc(-n2c(Cc3cccs3)nnc2SCC(=O)Nc2cccc3ccccc23)cc1	/	/	0.4	/	3.1	/	/
O=C(Nc1nccs1)C(Br)C(Br)c1ccccc1 (stereo unspecified)	-5.0	-1.1	4.4	-1.8	-0.6	/	/
